Results of several laboratories.
Compare with care: the assays were run in different laboratories.
Target: Protein-tyrosine kinase 6 (PTK6, Homo sapiens, UniProt Q13882)

SMILES | effect on | action | method | concentration | quantity | value
C#Cc1n[nH]c2c(-c3cn([C@@H](C)c4ccccn4)c(=O)[nH]c3=O)cc(F)cc12 | enzyme activity | inhibitor | – | 0.1 µM | inhibition | 5.5%
Cn1cc(-c2cc(F)cc(N3CCn4c(cc5c4CCCC5)C3=O)c2CO)cc(Nc2ccc(N3CCN(C4COC4)CC3)cn2)c1=O | enzyme activity | inhibitor | – | 0.1 µM | inhibition | 10%
C#Cc1n[nH]c2c(-c3cn([C@@H](C)c4ccccc4)c(=O)[nH]c3=O)cc(F)cc12 | enzyme activity | inhibitor | – | 0.1 µM | inhibition | 9.4%
Cn1cc(-c2cccc(N3CCc4c(sc5c4CC(C)(C)C5)C3=O)c2CO)cc(Nc2ccncn2)c1=O | enzyme activity | inhibitor | – | 1 µM | inhibition | 1%
COc1cc(Nc2ncc(F)c(Nc3ccc4c(n3)NC(=O)C(C)(C)O4)n2)cc(OC)c1OC | binding | – | – | 10 µM | inhibition | 82%
Cc1nn(C)cc1-c1nc2c(N3CCN(Cc4ccc(Cl)cc4)CC3)c(Cl)cnc2[nH]1 | binding | – | competition with immobilised ligand | 1 µM | remaining binding | 96%
CC(C)(C)c1cc(C=C(C#N)C#N)cc(Br)c1O | enzyme activity | inhibitor | – | 0.5 µM | remaining activity | 91.4%
Cn1cncc1[C@@](O)(COc1ccc(C#N)cc1-c1ccc(OC(F)(F)F)cc1)c1ccc(C#N)cc1 | cell-free assay | – | competition with immobilised ligand | 1 µM | remaining binding | 100%
O=c1[nH]c2ccccc2n1C1CCN(Cc2ccc(-c3[nH]c4cc5ncnc5cc4nc3-c3ccccc3)cc2)CC1 | cell-free assay | – | – | 0.5 µM | remaining signal | 91.1%
COc1ncccc1-c1cnn2ccc(N3CCN(C(=O)OC(C)C)CC3)nc12 | binding | – | competition with immobilised ligand | 1 µM | remaining binding | 61%
